Assays:
Mu-type opioid receptor [1] = biological target: T1, Mu-type opioid receptor (Homo sapiens, UniProt P35372); assay: Displacement of [3H]DAMGO from human MOR expressed in CHO cell membranes after 60 mins
[2] = biological target: T2, Delta-type opioid receptor (Homo sapiens, UniProt P41143); assay: Displacement of [3H]DPDPE from human DOR expressed in CHO cell membranes after 60 mins
[3] = biological target: T3, Kappa-type opioid receptor (Homo sapiens, UniProt P41145); assay: Displacement of [3H]U69593 from human KOR expressed in CHO cell membranes after 60 mins
[4] = biological target: T2, Delta-type opioid receptor; assay: Agonist activity at human DOR expressed in CHO cell membranes after 60 mins by [35S]GTP-gamma-S binding assay
Method in brief: (§1)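 Receptor activation by standard [35S]GTP-γ-S binding. Each compound was assayed three times and reported as mean ± SEM.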

[5] = biological target: T3, Kappa-type opioid receptor; assay: Displacement of [3H]U69593 from human KOR expressed in CHO cell membranes at 1 uM after 60 mins
Method in brief: (§2)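 Competitive radioligand inhibition binding. […] DOR used [3H]DPDPE on membranes of CHO cells expressing human DOR. KOR used [3H]U69593 on CHO cells expressing human KOR. […] Each compound was run three times, mean ± SEM.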

[6] = biological target: T2, Delta-type opioid receptor; assay: Displacement of [3H]DPDPE from human DOR expressed in CHO cell membranes at 1 uM after 60 mins; method in brief: as §2
Mu-type opioid receptor [7] = biological target: T1, Mu-type opioid receptor; assay: Agonist activity at human MOR expressed in CHO cell membranes after 60 mins by [35S]GTP-gamma-S binding assay
Method in brief: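 [35S]GTP-γ-S binding read-out of G-protein activation. Each compound assayed three times, with values given as mean ± standard error of the mean.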

Mu-type opioid receptor [8] = biological target: T1, Mu-type opioid receptor; assay: Displacement of [3H]DAMGO from human MOR expressed in CHO cell membranes at 1 uM after 60 mins
[9] = biological target: T3, Kappa-type opioid receptor; assay: Agonist activity at human KOR expressed in CHO cell membranes after 60 mins by [35S]GTP-gamma-S binding assay; method in brief: as §1

T1 sequence (P35372 whole entry): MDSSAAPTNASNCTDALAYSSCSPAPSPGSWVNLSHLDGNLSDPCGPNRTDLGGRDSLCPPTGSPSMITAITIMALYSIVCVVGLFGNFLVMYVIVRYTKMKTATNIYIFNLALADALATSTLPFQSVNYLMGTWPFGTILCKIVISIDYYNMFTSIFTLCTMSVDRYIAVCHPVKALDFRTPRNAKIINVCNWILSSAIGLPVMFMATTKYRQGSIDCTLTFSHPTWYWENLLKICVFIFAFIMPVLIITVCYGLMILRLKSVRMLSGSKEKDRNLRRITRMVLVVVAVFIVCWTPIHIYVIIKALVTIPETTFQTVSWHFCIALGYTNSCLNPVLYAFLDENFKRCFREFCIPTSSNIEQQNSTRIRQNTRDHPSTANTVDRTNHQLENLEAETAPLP
T2 sequence (P41143 whole entry): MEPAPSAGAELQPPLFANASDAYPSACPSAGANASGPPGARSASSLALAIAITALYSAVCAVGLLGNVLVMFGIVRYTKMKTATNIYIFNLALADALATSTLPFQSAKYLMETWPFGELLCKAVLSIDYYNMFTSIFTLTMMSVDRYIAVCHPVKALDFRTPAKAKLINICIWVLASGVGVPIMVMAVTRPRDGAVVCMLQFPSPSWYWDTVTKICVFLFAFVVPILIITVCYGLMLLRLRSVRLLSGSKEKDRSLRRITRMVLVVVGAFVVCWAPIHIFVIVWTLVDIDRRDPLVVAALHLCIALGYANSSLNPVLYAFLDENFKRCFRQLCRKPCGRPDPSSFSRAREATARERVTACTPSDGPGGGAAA
T3 sequence (P41145 whole entry): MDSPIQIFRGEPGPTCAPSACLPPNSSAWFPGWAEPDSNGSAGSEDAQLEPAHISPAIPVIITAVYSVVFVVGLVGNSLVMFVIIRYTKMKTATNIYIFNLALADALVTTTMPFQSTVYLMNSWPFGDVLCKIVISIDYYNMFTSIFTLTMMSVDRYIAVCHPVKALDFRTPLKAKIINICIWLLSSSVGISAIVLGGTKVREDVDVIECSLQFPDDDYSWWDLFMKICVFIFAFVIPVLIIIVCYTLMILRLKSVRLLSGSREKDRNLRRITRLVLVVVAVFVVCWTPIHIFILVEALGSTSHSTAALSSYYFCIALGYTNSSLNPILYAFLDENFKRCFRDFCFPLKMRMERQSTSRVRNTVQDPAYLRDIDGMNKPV

| SMILES | Ki (Mu-type opioid receptor [1]) | Ki [2] | Ki [3] | also measured |
| --- | --- | --- | --- | --- |
| CN(C)C[C@H]1CCc2cc(-c3ccccc3F)ccc2[C@]1(O)c1cccc(O)c1 | > 10 µM | 0.72 µM | > 10 µM | EC50 [4]: 1.6 µM; Emax [4]: 172% |
| COc1cccc([C@@]2(O)c3ccc(-c4ccc(Cl)c(Cl)c4)cc3CC[C@@H]2CN(C)C)c1 | > 10 µM | > 10 µM | > 10 µM | – |
| COc1ccccc1-c1ccc2c(c1)CCC(CN(C)C)C2(O)c1cccc(O)c1 (single isomer, unassigned; (+)) | – | > 10 µM | – | Ki (Mu-type opioid receptor [1]; cho): > 10 µM; Ki ([3]; cho): > 10 µM |
| CN(C)C[C@H]1CCc2cc(-c3ccccc3C(F)(F)F)ccc2[C@]1(O)c1cccc(O)c1 | > 10 µM | 0.065 µM | > 10 µM | EC50 [4]: 0.9 µM; Emax [4]: 217% |
| COc1cccc([C@@]2(O)c3ccc(-c4ccccc4)cc3CC[C@@H]2CN(C)C)c1 | > 10 µM | > 10 µM | – | inhibition [5]: 37% |
| Cc1ccccc1-c1ccc2c(c1)CC[C@H](CN(C)C)[C@@]2(O)c1cccc(O)c1 | > 10 µM | 0.14 µM | > 10 µM | EC50 [4]: 0.49 µM; Emax [4]: 199% |
| COc1ccccc1-c1ccc2c(c1)CCC(CN(C)C)C2(O)c1cccc(O)c1 (single isomer, unassigned; (-)) [listing 1 of 2 here] | – | – | – | Emax [4]: 205% |
| COc1cccc([C@@]2(O)c3ccc(-c4ccc(Cl)cc4)cc3CC[C@@H]2CN(C)C)c1 | > 10 µM | > 10 µM | > 10 µM | – |
| CN(C)C[C@H]1CCc2cc(-c3ccc(Cl)cc3)ccc2[C@]1(O)c1cccc(O)c1 | > 10 µM | – | – | inhibition [6]: 17%; inhibition [5]: 8.9% |
| CN(C)C[C@H]1CCc2cc(-c3ccc(Cl)c(Cl)c3)ccc2[C@]1(O)c1cccc(O)c1 | > 10 µM | > 10 µM | > 10 µM | – |
| COc1ccccc1-c1ccc2c(c1)CCC(CN(C)C)C2(O)c1cccc(O)c1 (single isomer, unassigned; (-)) [listing 2 of 2 here] | > 10 µM | 0.0027 µM | > 10 µM | EC50 [4]: 0.0026 µM |
| CN(C)C[C@H]1CCc2cc(-c3ccc(C(F)(F)F)cc3)ccc2[C@]1(O)c1cccc(O)c1 | > 10 µM | > 10 µM | > 10 µM | – |
| COc1cccc(-c2ccc3c(c2)CC[C@H](CN(C)C)[C@@]3(O)c2cccc(O)c2)c1 | > 10 µM | – | – | inhibition [6]: 43%; inhibition [5]: 15% |
| CN(C)C[C@H]1CCCC[C@]1(O)c1cccc(O)c1 (racemic) [O-DESMETHYL TRAMADOL] | – | > 10 µM | > 10 µM | Emax (Mu-type opioid receptor [7]): 220% |
| COc1cccc([C@@]2(O)CCCC[C@@H]2CN(C)C)c1 (racemic) [(R,R)-TRAMADOL] | – | > 10 µM | > 10 µM | inhibition (Mu-type opioid receptor [8]): 9.6% |
| CN(C)C[C@H]1CCc2cc(-c3ccccc3OC(F)(F)F)ccc2[C@]1(O)c1cccc(O)c1 | > 10 µM | 0.26 µM | > 10 µM | EC50 [4]: 1 µM; Emax [4]: 215% |
| COc1ccccc1-c1ccc2c(c1)CC[C@H](CN(C)C)[C@@]2(O)c1cccc(O)c1 | > 10 µM | 0.0047 µM | – | inhibition [5]: 17.7%; EC50 [4]: 0.0093 µM; Emax [4]: 230% |
| CN(C)C[C@H]1CCc2cc(-c3ccccc3)ccc2[C@]1(O)c1cccc(O)c1 | – | – | 0.14 µM | inhibition (Mu-type opioid receptor [8]): 20%; inhibition [6]: 22%; EC50 [9]: 0.58 µM; Emax [9]: 187% |
| COc1ccc(-c2ccc3c(c2)CC[C@H](CN(C)C)[C@@]3(O)c2cccc(O)c2)cc1 | > 10 µM | – | > 10 µM | inhibition [6]: 32% |
| CN(C)C[C@H]1CCc2cc(-c3ccccc3Cl)ccc2[C@]1(O)c1cccc(O)c1 | > 10 µM | 0.16 µM | > 10 µM | EC50 [4]: 0.95 µM; Emax [4]: 216% |
| COc1cccc(-c2ccc3c(c2)CC[C@H](CN(C)C)[C@@]3(O)c2cccc(OC)c2)c1 | > 10 µM | > 10 µM | > 10 µM | – |
| COc1cccc([C@@]2(O)c3ccc(-c4ccccc4C)cc3CC[C@@H]2CN(C)C)c1 | > 10 µM | – | – | inhibition [6]: 13%; inhibition [5]: 16.2% |
| COc1ccc(-c2ccc3c(c2)CC[C@H](CN(C)C)[C@@]3(O)c2cccc(OC)c2)cc1 | > 10 µM | > 10 µM | > 10 µM | – |
| COc1cccc([C@@]2(O)c3ccc(-c4ccccc4OC)cc3CC[C@@H]2CN(C)C)c1 | > 10 µM | – | > 10 µM | inhibition [6]: 37.9% |
| COc1cccc([C@@]2(O)c3ccc(-c4ccc(C(F)(F)F)cc4)cc3CC[C@@H]2CN(C)C)c1 | > 10 µM | > 10 µM | > 10 µM | – |

Reference: ChEMBL document CHEMBL3808393, “Discovery of Potent and Selective Agonists of δ Opioid Receptor by Revisiting the "Message-Address" Concept” (ACS Med Chem Lett, 2016)
